# Activity calls are given as the source filed them. No cut-off for these calls is given here.
# Tests used:
# [1] = test system: H9c2; experiment: Anti-ischemic activity against ischemia/reperfusion-induced rat H9c2 cell death assessed as cell viability at 10 uM (Rbv = 63 +/- 2%); assay type: functional; conditions: read-out: Activity
# [2] = test system: H9c2; experiment: Anti-ischemic activity against ischemia/reperfusion-induced rat H9c2 cell death assessed as cell viability at 100 uM in presence of mito-KATP channel blocker 5-hydroxydecanoic acid; assay type: functional, cell-based
# [3] = test system: H9c2; experiment: Anti-ischemic activity against ischemia/reperfusion-induced rat H9c2 cell death assessed as cell viability at 100 uM (Rbv = 63 +/- 2%); assay type: functional; conditions: read-out: Activity
# [4] = test system: Rattus norvegicus; experiment: Anti-ischemic activity against Langendorff perfused Wistar rat heart assessed as recovery of post-ischemic inotropic functionality measured during whole reperfusion period at 40 mg/kg, ip relative to control; assay type: functional, organism-based; design: dose 40 mg/kg; conditions: Wister
# In short: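 Rats pre-treated with test agent 40 mg/kg before heart isolation. Langendorff-perfused hearts underwent ischemia then reperfusion. Rate-pressure product (RPP) was recorded over the reperfusion period and expressed as % of pre-ischemic RPP.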
# [5] = test system: Rattus norvegicus; experiment: Anti-ischemic activity against in Langendorff perfused Wistar rat heart assessed as reduction in ischemia-induced left ventricular tissue injury at 40 mg/kg, ip by morphological analysis; assay type: functional, organism-based; design: dose 40 mg/kg; conditions: Wister
# In short: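 Hearts came from rats pre-treated at 40 mg/kg and underwent ischemia/reperfusion in Langendorff perfusion. Left ventricles were analysed morphologically for injured tissue. Infarct size was expressed as % of left ventricular area (Ai/ALV%).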
# [6] = test system: H9c2; experiment: Anti-ischemic activity against ischemia/reperfusion-induced rat H9c2 cell death assessed as cell viability at 10 uM in presence of mito-KATP channel blocker 5-hydroxydecanoic acid; assay type: functional, cell-based
smiles,measurement,setting,value
CC1(C)CC2(OC(=O)N(Cc3ccc(NS(C)(=O)=O)cc3)C2=N)c2cc(Br)ccc2O1 (racemic),viability at 10 µM,[1],78%
CC1=Nc2ccc(Cl)cc2S(=O)(=O)N1 [DIAZOXIDE],Activity,[2],inactive
same,viability at 100 µM,[3],103%
CC(=O)Nc1ccc(CN2CC3(CC(C)(C)Oc4ccccc43)OC2=O)cc1 (racemic),Activity,[4],Active
same,Activity,[5],Active
same,viability at 10 µM,[1],92%
same,Activity,[6],inactive
CC1(C)CC2(CN(Cc3ccc(NS(C)(=O)=O)cc3)C(=O)O2)c2ccccc2O1 (racemic),viability at 10 µM,[1],84%
CC(=O)Nc1ccc(CN2CC3(CC(C)(C)Oc4ccc(Br)cc43)OC2=O)cc1 (racemic),viability at 10 µM,[1],81%
CC(=O)Nc1ccc(CN2C(=N)C3(CC(C)(C)Oc4ccccc43)OC2=O)cc1 (racemic),viability at 10 µM,[1],68%
CC(=O)Nc1ccc(CN2C(=N)C3(CC(C)(C)Oc4ccc(Br)cc43)OC2=O)cc1 (racemic),viability at 10 µM,[1],76%
CC(=O)Nc1ccc(CN2CC3(CC(C)(C)Oc4ccccc43)OCC2=O)cc1 (stereo not given),Activity,[4],Active
same,Activity,[5],Active
same,viability at 10 µM,[1],99%
same,Activity,[6],inactive

# — ChEMBL document CHEMBL1759860, “Synthesis and biological evaluation of 5-membered spiro heterocycle-benzopyran derivatives against myocardial ischemia” (2011)
